Legend:
Type in all cases: cell-based, Human
cancer cell lines = assay: MTT growth inhibition assay, summary over the cancer cell line panel; settings: 48 h; for cytotoxicity against the cancer cell lines: MTT
H460 cells [1] = assay: Cell cycle analysis by propidium iodide staining and flow cytometry, H460; settings: H460, 1.0, 2.5, 5.0 µM, 24 h
Procedure, shortened: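 After 24 h exposure to test compound at 1.0, 2.5 or 5.0 µM, H460 cells were washed in PBS and fixed overnight in 70% ice-cold ethanol at −20 °C. They were then stained in the dark for 30 min with 0.1% Triton X-100, 0.2 mg/mL RNase and 20 µg/mL propidium iodide. DNA content was measured by flow cytometry and histograms were modelled for phase distribution.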

HL-60 cells = assay: Hoechst 33258 staining; settings: HL-60, 0.25-1.0 µM, 24 h
Procedure, shortened: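 HL-60 cells seeded at 1×10⁵ per well and incubated 24 h with test compound at 0.25, 0.5 and 1.0 µM. After phase-contrast imaging, nuclei stained with Hoechst 33258 (5 µg/mL, 10 min), washed twice with PBS and fixed in 4% PFA/PBS for 10 min at 25 °C. Apoptotic chromatin condensation or fragmentation assessed; fluorescence at ex 365/em 460 nm.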

H460 cells [2] = assay: Hoechst 33258 staining; settings: H460, 1.0-5.0 µM, 24 h
Procedure, shortened: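 H460 cells plated at 5×10⁴ per well and exposed to test compound at 1.0, 2.5 and 5.0 µM for 24 h. Cells photographed under phase contrast, then stained with 5 µg/mL Hoechst 33258 for 10 min, washed twice in PBS and fixed in 4% PFA/PBS for 10 min at 25 °C. Nuclei scored for chromatin condensation or fragmentation; fluorescence read at ex 365/em 460 nm.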

[3] = system: cyclin B1, CDK1, caspase 3 in HL-60 cells; assay: Western blot of cyclin B1, CDK1 and caspase 3, HL-60; settings: HL-60, 24 h
Procedure, shortened: (§1)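 Cells grown in RPMI-1640 with 10% FBS at 37 °C, 5% CO₂, then treated with test compound at graded concentrations for 24 h. Harvested cells lysed on ice for 30 min and spun at 12,000 g for 20 min. Protein quantified by Bradford, denatured in Tris-HCl pH 6.8/DTT/SDS loading buffer, run on 10% SDS-PAGE and transferred to nitrocellulose. Detection by chemiluminescence, with β-actin as loading control.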

[4] = system: cyclin B1, CDK1, caspase 3 in H460 cells; assay: Western blot of cyclin B1, CDK1 and caspase 3, H460; settings: H460, 24 h
Procedure, shortened: as §1

## O=c1cc(-c2cccc(F)c2)c2cc3c(cc2[nH]1)OCO3 [Compound 12m, 4-(3-Fluorophenyl)-6,7-methylenedioxyquinolin-2(1H)-one]
Cancer cell lines
  cytotoxicity against the cancer cell lines: weak cytotoxicity

## COc1cc(-c2cc(=O)[nH]c3cc4c(cc23)OCO4)cc(OC)c1OC [Compound 12k, 6,7-Methylenedioxy-4-(3,4,5-trimethoxyphenyl)quinolin-2(1H)-one]
Cancer cell lines; Homo sapiens, read-out: IC50 range over cancer cell lines
  IC50: 0.93 to 7.6 µM

## COc1ccc(-c2cc(=O)[nH]c3cc4c(cc23)OCO4)c(OC)c1 [Compound 12e, 6,7-Methylenedioxy-4-(2,4-dimethoxyphenyl)quinolin-2(1H)-one]
H460 cells [1]
  percentage of G2/M cells: increased
HL-60 cells
  apoptotic morphology by Hoechst 33258 staining: typical apoptotic characteristics
H460 cells [2]
  apoptotic morphology by Hoechst 33258 staining: typical apoptotic characteristics
[3]
  CDK1 protein expression level: decreased in a concentration-dependent manner
  caspase 3 cleavage (17 kDa): induced caspase 3 cleavage
  cyclin B1 protein expression: transient increase followed by a decrease
[4]
  CDK1 protein expression level: increased in a concentration-dependent manner
  caspase 3 cleavage (17 kDa): induced caspase 3 cleavage

## O=c1cc(-c2ccc(F)cc2)c2cc3c(cc2[nH]1)OCO3 [Compound 12n, 4-(4-Fluorophenyl)-6,7-methylenedioxyquinolin-2(1H)-one]
Cancer cell lines
  cytotoxicity against the cancer cell lines: weak cytotoxicity

## O=c1cc(-c2ccccc2F)c2cc3c(cc2[nH]1)OCO3 [Compound 12l, 4-(2-Fluorophenyl)-6,7-methylenedioxyquinolin-2(1H)-one]
Cancer cell lines
  cytotoxicity against the cancer cell lines: weak cytotoxicity

## O=c1cc(-c2ccccc2)c2cc3c(cc2[nH]1)OCO3 [Compound 12a, 6,7-Methylenedioxy-4-phenylquinolin-2(1H)-one]
Cancer cell lines
  cytotoxicity against the cancer cell lines: poor cytotoxicity

Reference: article PMC3822768 (Bioorganic & medicinal chemistry, 2013)
